MIC50, MIC90 and Activity data for two compounds are collected here from ChEMBL document CHEMBL1152989, “Results of a double-blind, randomized trial of ceftobiprole treatment of complicated skin and skin structure infections caused by gram-positive bacteria” (Antimicrob Agents Chemother, 2008).

Each structure is given as a SMILES string. In brackets after ≈: the same amount, converted by molar mass.

The test system of data set [1] is Staphylococcus aureus. In words: Antibacterial activity against methicillin-susceptible Staphylococcus aureus. The data set is classed as functional. In outline: (§1)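 Duplicate baseline isolates from the infection site were tested centrally for susceptibility on customized TREK broth panels by CLSI methods. Identification was by coagulase and API testing. Staphylococci were typed for mecA and PVL genes by multiplex analysis.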

For data set [2], the species on record is Homo sapiens. In words: Toxicity in methicillin-resistant Staphylococcus aureus-infected human with complicated skin and skin structure infection assessed as constipation. The data set is classed as organism-based. The conditions noted are these: in vivo. In outline:
(§2)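 Safety population: randomized patients given at least one dose of IV study drug (500 mg every 12 h, 1-h infusion, 7–14 days) or vancomycin 1 g every 12 h, double-blind. Adverse events, including deaths, were recorded during treatment and follow-up. Laboratory values were compared between baseline and end of therapy.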

Data set [3] concerns Staphylococcus aureus. In words: Antibacterial activity against methicillin-resistant Staphylococcus aureus infected in human with infections extending to fascia or muscle assessed as cure rate at test-of-cure visit. The data set is classed as functional, Muscle tissue.
The species named for data set [4] is Homo sapiens. In words: Toxicity in methicillin-resistant Staphylococcus aureus-infected human with complicated skin and skin structure infection assessed as dysgeusia. The data set is classed as organism-based. The conditions noted are these: in vivo. A digest of the protocol:
as §2

The species named for data set [5] is Homo sapiens. In words: Toxicity in methicillin-resistant Staphylococcus aureus-infected human with complicated skin and skin structure infection assessed as vomiting. In kind it is organism-based. As to conditions: in vivo. A digest of the protocol:
as §2

The species named for data set [6] is Homo sapiens. Description: Toxicity in methicillin-resistant Staphylococcus aureus-infected human with complicated skin and skin structure infection assessed as headache. In kind it is organism-based. The conditions noted are these: in vivo. In outline:
as §2

The species entered for data set [7] is Homo sapiens. In words: Toxicity in methicillin-resistant Staphylococcus aureus-infected human assessed as death. In kind it is organism-based. The conditions noted are these: in vivo. In outline:
as §2

The subject of data set [8] is Staphylococcus aureus. In words: Antibacterial activity against methicillin-susceptible Staphylococcus aureus infected in human with complicated skin and skin structure infection assessed as cure rate at test-of-cure visit. In kind it is functional.
For data set [9], the species on record is Homo sapiens. In words: Toxicity in methicillin-resistant Staphylococcus aureus-infected human with complicated skin and skin structure infection assessed as rash. In kind it is organism-based. The conditions noted are these: in vivo. A digest of the protocol:
as §2

For data set [10], the system named is Staphylococcus aureus. Description: Antibacterial activity against methicillin-resistant Staphylococcus aureus infected in human with complicated skin and skin structure infection assessed as cure rate at test-of-cure visit. In kind it is functional.
Data set [11] is filed under the species Homo sapiens. Description: Toxicity in methicillin-resistant Staphylococcus aureus-infected human with complicated skin and skin structure infection assessed as nausea. The data set is classed as organism-based. The conditions noted are these: in vivo. A digest of the protocol: as §2
The subject of data set [12] is Staphylococcus aureus. Description: Antibacterial activity against methicillin-resistant Staphylococcus aureus clinical isolate. In kind it is functional. A digest of the protocol: as §1
For data set [13], the system named is Staphylococcus aureus. In words: Antibacterial activity against methicillin-resistant Staphylococcus aureus infected in human with complicated skin and skin structure infection assessed as cure rate at test-of-cure visit in presence of C-reactive protein. In kind it is functional.
For data set [14], the species on record is Homo sapiens. In words: Toxicity in methicillin-resistant Staphylococcus aureus-infected human with complicated skin and skin structure infection assessed as dizziness. The data set is classed as organism-based. The conditions noted are these: in vivo. In outline:
as §2

The species named for data set [15] is Homo sapiens. Description: Toxicity in methicillin-resistant Staphylococcus aureus-infected human with complicated skin and skin structure infection assessed as diarrhea. The data set is classed as organism-based. The conditions noted are these: in vivo. A digest of the protocol:
as §2

The subject of data set [16] is Staphylococcus aureus. Description: Antibacterial activity against methicillin-resistant Staphylococcus aureus PVL positive isolate infected in human with complicated skin and skin structure infection assessed as cure rate at test-of-cure visit. In kind it is functional.
The species entered for data set [17] is Homo sapiens. Description: Toxicity in methicillin-resistant Staphylococcus aureus-infected human with complicated skin and skin structure infection assessed as pruritus. In kind it is organism-based. The conditions noted are these: in vivo. A digest of the protocol:
as §2

The test system of data set [18] is Staphylococcus aureus. Description: Antibacterial activity against methicillin-resistant Staphylococcus aureus. The data set is classed as functional. A digest of the protocol: as §1

One may read the MIC50 as an inhibitory concentration at the 50% level, which refers to growth in some studies and to a panel of isolates in others. A lower MIC50 goes with greater potency. As usually defined, the MIC90 is the lowest concentration that inhibits either 90% of growth or 90% of the strains tested, depending on the study.

With `Nc1nc(/C(=N/O)C(=O)N[C@@H]2C(=O)N3C(C(=O)O)=C(/C=C4\CCN([C@@H]5CCNC5)C4=O)CS[C@H]23)ns1` [CEFTOBIPROLE], the MIC50 was found to be 0.25 µg/mL (≈ 0.468 µM) in the data set with Staphylococcus aureus [1] and 0.5 µg/mL (≈ 0.935 µM) against Staphylococcus aureus [12]. Moreover, the figures for the MIC90 in the data set with Staphylococcus aureus [1], with Staphylococcus aureus [12] and in the data set on Staphylococcus aureus [18] were 0.5 µg/mL (≈ 0.935 µM), 2 µg/mL (≈ 3.74 µM) and at most 2 µg/mL, respectively. The Activity was 4% in the data set listed under Homo sapiens [2]; 90.5% in the data set on Staphylococcus aureus [3]; 8% in the data set listed under Homo sapiens [4]; 7% in the data set listed under Homo sapiens [5]; 7% in the data set listed under Homo sapiens [6]; “Non-toxic” in the data set listed under Homo sapiens [7]. Also, the Activity was 96% in the data set on Staphylococcus aureus [8]; 2% in the data set listed under Homo sapiens [9]; 91.8% in the data set with Staphylococcus aureus [10]; 14% in the data set filed under Homo sapiens [11]; 86.9% in the data set on Staphylococcus aureus [13]; 4% in the data set listed under Homo sapiens [14]. Further, the Activity in the data set listed under Homo sapiens [15] is reported as 5%; with Staphylococcus aureus [16], 93.1%; in the data set filed under Homo sapiens [17] it was 3%.

For `CN[C@H](CC(C)C)C(=O)N[C@H]1C(=O)N[C@@H](CC(N)=O)C(=O)N[C@H]2C(=O)N[C@H]3C(=O)N[C@H](C(=O)N[C@H](C(=O)O)c4cc(O)cc(O)c4-c4cc3ccc4O)[C@H](O)c3ccc(c(Cl)c3)Oc3cc2cc(c3O[C@@H]2O[C@H](CO)[C@@H](O)[C@H](O)[C@H]2O[C@H]2C[C@](C)(N)[C@H](O)[C@H](C)O2)Oc2ccc(cc2Cl)[C@H]1O` [VANCOMYCIN], the MIC50 in the data set on Staphylococcus aureus [1] and in the data set on Staphylococcus aureus [12] was 0.5 µg/mL (≈ 0.345 µM) in each case. The MIC90 against Staphylococcus aureus [1] and against Staphylococcus aureus [12] was 1 µg/mL (≈ 0.69 µM) each time. For the same compound, the Activity in the data set listed under Homo sapiens [2] turned out to be 3%; in the data set with Staphylococcus aureus [3], 85.7%; in the data set listed under Homo sapiens [4], 1%; in the data set listed under Homo sapiens [5], 4%; in the data set filed under Homo sapiens [6], 6%; in the data set on Staphylococcus aureus [8], 96.4%. Moreover, the Activity stood at 3% in the data set filed under Homo sapiens [9]; 90% with Staphylococcus aureus [10]; 8% in the data set filed under Homo sapiens [11]; 87.5% in the data set on Staphylococcus aureus [13]; 2% in the data set listed under Homo sapiens [14]; 4% in the data set filed under Homo sapiens [15]. In addition, the values for the Activity with Staphylococcus aureus [16] and in the data set listed under Homo sapiens [17] were 84.6% and 6%, respectively.
